According to article PMC2921666 (Genes & cancer, 2010):

Experiments:
[1] = system: STAT-5 phosphorylation in 32D:p210T315I cells; test: STAT-5 phosphorylation in 32D:p210T315I cells; type: cell-based, murine; conditions: 2 hours
Method in brief: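 Exponentially growing 32D:p210T315I cells, kept in IMDM with 10% FBS, were given the test compound at the indicated concentrations for 2 h. They were then PBS-washed and lysed in detergent buffer. 50 µg of clarified lysate underwent SDS-PAGE and Western blotting for phospho-STAT-5.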

32D:p210T315I cells = test: Growth inhibition, 32D:p210T315I cells; type: cell-based, murine; conditions: Mus musculus, 72 h
Method in brief: (§1)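 Cells grown 72 h with varying concentrations of test compound. Media: Ba/F3:JAK2V617F in RPMI 1640 with 10% FBS plus 1% WEHI-3B conditioned medium (IL-3 source); 32D:p210T315I in IMDM with 10% FBS; K562 in RPMI 1640 with 10% FBS; HEL and SET-2 in RPMI 1640 with 20% and 10% heat-inactivated FBS. Viability by Trypan blue exclusion; GI50 from percent viable cells plotted against drug concentration.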

K562 cells = test: Growth inhibition, K562 cells; type: cell-based; conditions: Homo sapiens, K562, 72 h
Method in brief: as §1

[2] = biological target: recombinant V617F mutant JAK2 (aa 532-1132) (Homo sapiens, UniProt O60674, V617F); test: Radiometric kinase assay, recombinant V617F mutant JAK2; type: biochemical; conditions: read-out: IC50, kinase activity of mutant JAK2 (V617F); JAK2-V617F aa 532-1132, GST-Abltide substrate, 20 μM ATP
recombinant V617F mutant JAK2 (aa 532-1132), sequence (O60674 532-1132 V617F): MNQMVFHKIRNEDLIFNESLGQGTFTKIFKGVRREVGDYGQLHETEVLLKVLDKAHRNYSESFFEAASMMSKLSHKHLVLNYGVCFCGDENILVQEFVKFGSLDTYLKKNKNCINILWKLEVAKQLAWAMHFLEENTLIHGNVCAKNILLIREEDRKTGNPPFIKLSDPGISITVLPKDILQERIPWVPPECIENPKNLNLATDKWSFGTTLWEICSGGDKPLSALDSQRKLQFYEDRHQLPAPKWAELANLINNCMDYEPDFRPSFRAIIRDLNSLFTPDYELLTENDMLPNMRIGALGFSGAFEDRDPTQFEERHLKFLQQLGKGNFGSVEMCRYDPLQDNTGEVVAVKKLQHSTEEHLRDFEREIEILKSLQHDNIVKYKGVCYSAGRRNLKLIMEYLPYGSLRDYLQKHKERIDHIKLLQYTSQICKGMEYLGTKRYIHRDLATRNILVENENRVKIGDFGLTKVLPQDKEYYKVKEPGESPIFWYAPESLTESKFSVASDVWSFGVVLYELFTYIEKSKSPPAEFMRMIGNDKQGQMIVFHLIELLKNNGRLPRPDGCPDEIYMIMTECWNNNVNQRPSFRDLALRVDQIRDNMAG

SET2 cells = test: Growth inhibition, SET-2 cells; type: cell-based, human; conditions: SET2 cells (hemizygous V617F), 72 hours
Method in brief: as §1

Ba/F3:JAK2V617F cells = test: Growth inhibition, Ba/F3:JAK2V617F cells; type: cell-based, mouse; conditions: 72 hours
Method in brief: as §1

[3] = system: JAK2 phosphorylation in Ba/F3:JAK2V617F cells; test: JAK2 phosphorylation in IL-3-stimulated Ba/F3:JAK2V617F cells; type: cell-based, mouse; conditions: 2 hours, with recombinant IL-3
Method in brief: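 Mid-log-phase Ba/F3:JAK2V617F cells were treated 2 h with the test compound at the indicated concentrations, including 1 h with 5 ng/mL recombinant mouse IL-3. Washed cells were lysed in detergent buffer. 50 µg of clarified lysate was run on SDS-PAGE and immunoblotted with anti-phospho-JAK2 (Tyr1007/1008). Blots were stripped and reprobed for total JAK2.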

HEL cells = test: Growth inhibition, HEL cells; type: cell-based, human; conditions: 72 hours
Method in brief: as §1

GI50 (K562 cells) | Structure (SMILES) | inhibition of STAT-5 phosphorylation [1] | GI50 (32D:p210T315I cells) | IC50 [2] | GI50 (SET2 cells) | GI50 (Ba/F3:JAK2V617F cells) | inhibition of JAK2 phosphorylation in cells [3] | GI50 (HEL cells)
0.1 to 0.2 µM | Cc1ccc(NC(=O)c2ccc(CN3CCN(C)CC3)cc2)cc1Nc1nccc(-c2cccnc2)n1 [imatinib] | failed to do so | 20 to 30 µM |  |  |  |  | 
 | N#C/C(=C/c1ccc(O)c(O)c1)C(=O)NCc1ccccc1 [AG490] |  |  | 33.1 µM | > 20 µM | 1 µM | did not inhibit JAK2 phosphorylation | > 20 µM
